Source: PubChem BioAssay
Kir21 block: inhibitors of mouse Kir2.1 inward-rectifier potassium channel. 0.85% of 310,000 active. Inward rectifier potassium channel 2 (Mus musculus), P35561. B-score at 10 µM. HEK293-Kir2.1, FluxOR thallium flux fluorescence; active compounds read low;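 active means fluorescence ratio B-score at or below minus 3 SD of library scores, with starting-brightness B-score within 2 SD, cut at about -4.2 in these data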;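 further: channel flux triggered by added potassium and thallium sulfate stimulus; B-score of peak minus minimum fluorescence over baseline after thallium stimulus; more negative B-score means stronger Kir2.1 block with less thallium influx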
KCNK9 block: KCNK9 potassium channel inhibitors, primary screen, HEK293 cells, thallium flux | FluxOR thallium flux fluorescence; active compounds read low | B-score at 10 µM | 1.2% of 310,000 active;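 active means ratio B-score over 3 SD below the library mean, with starting fluorescence within 5 SD of its mean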;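 further: negative B-score means less thallium flux so channel inhibition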
Target sequence (Q9NPC2 whole entry, looked up): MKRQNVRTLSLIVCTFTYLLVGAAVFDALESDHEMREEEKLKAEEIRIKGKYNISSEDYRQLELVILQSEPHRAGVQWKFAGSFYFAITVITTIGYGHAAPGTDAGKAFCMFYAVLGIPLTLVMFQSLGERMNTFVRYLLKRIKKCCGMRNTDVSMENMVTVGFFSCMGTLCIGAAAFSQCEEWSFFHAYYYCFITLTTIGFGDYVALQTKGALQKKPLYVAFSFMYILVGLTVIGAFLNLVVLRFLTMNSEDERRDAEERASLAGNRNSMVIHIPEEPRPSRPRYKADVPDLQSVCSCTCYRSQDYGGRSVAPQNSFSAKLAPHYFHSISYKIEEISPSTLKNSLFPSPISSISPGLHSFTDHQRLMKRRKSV
KCNQ1 act: potentiators or activators of KCNQ1 channel, primary screen, cell-based, thallium flux, high-throughput; CHO-K1 KCNQ1, thallium flux FluxOR fluorescence; active compounds read high; B-score at 10 µM; 0.35% of 310,000 active; AID 2648, 2010;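 active means fluorescence ratio B-score, a plate-corrected score, at least three library SD, with initial intensity B-score within 5 SD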
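assay system = KCNQ1-transfected CHO-K1 cells | medium = assay buffer with matched DMSO | probe or stimulus = depolarizing K+/Tl+ stimulus, K2SO4 and Tl2SO4 each 12.5 mM in 5x stock | dosing = single dose | incubation = dye 90 min, compound 20 min, room temperature | detection = kinetic FluxOR fluorescence, 10 s baseline plus 110 s post-stimulus | evaluation = ratio B score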
KCNQ1 block: inhibitors of human KCNQ1 channel, primary screen, cell-based, thallium flux, high-throughput | Potassium voltage-gated channel subfamily KQT member 1 (Homo sapiens), P51787 | CHO-K1 KCNQ1, FluxOR thallium flux fluorescence; active compounds read high | B-score at 10 µM | 1.3% of 310,000 active | AID 2642, 2010;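 active means compounds whose thallium flux B-score, printed positive for inhibition, exceeds three library SD while starting fluorescence stays within three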;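 further: channel opened by potassium depolarization with thallium stimulus after 20 min compound exposure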
KCNK3 inh: human KCNK3 channel inhibitors, primary screen, CHO cells, FluxOR thallium flux, B-score. B-score at 10 µM. FluxOR fluorescence; active compounds read low. 0.84% of 340,000 active;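 active means B-score under library mean minus 4 SD, starting fluorescence ratio at most library mean plus 5 SD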;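 further: more negative B-score means stronger inhibition of thallium flux through KCNK3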
hERG protect: hERG rescue from dofetilide block, primary screen, cell-based, CHO-hERG, FluxOR thallium flux, dofetilide IC70 | activation (rescue from dofetilide block), less the hit threshold, % at 10 µM | dofetilide IC70 present | 0.51% of 310,000 active | Voltage-gated inwardly rectifying potassium channel KCNH2 (Homo sapiens), Q12809;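 active means activation above the mean of controls blocked by dofetilide plus 5 SD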;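 further: thallium influx through hERG after potassium depolarization seen as dye fluorescence rise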
Of the large screens only hits and unclear results are named; the others gave an inactive call. This is a sample that favours compounds with a hit; in the whole collection about 3.7% have one here.

COC(=O)c1cccc(CSc2nnc(-c3ccco3)n2-c2ccccc2)c1	Kir21 block -6.8
O=C(/C=C/c1ccccc1)CC(=O)c1ccccc1O	hERG protect 15.2
Cc1[nH]c2ccccc2c1/C=N/NC(=S)NCc1ccccc1	KCNQ1 block 6
CCOC(=O)C(=Nc1ccccc1)NO	none
CCOC1(c2ccccc2)OC(=O)c2ccccc21 (centres undefined)	none
CCOC(=O)C1C(=O)C=C(c2ccc(C)cc2)CC1c1ccccc1 (centres undefined)	none
CCOC(=O)c1n[nH]n2c1nc(=O)c1ccccc12	none
CN(C)N1C(N)=C(C#N)C(c2ccc3c(c2)OCO3)C2=C1CC(C)(C)CC2=O (centres undefined)	none
Cc1cc(C)n(CCC(=O)N2c3ccccc3CC2C)n1 (centres undefined)	none
O=C(Cc1ccccc1Cl)NCc1cccnc1	none
Cc1ccc2c(c1)C1CN(C)CCC1N2C(=O)Nc1ccc(Cl)cc1 (centres undefined)	KCNQ1 block 7
Cc1cc(C(=O)OCC(=O)Nc2cccc(S(N)(=O)=O)c2)c2ccccc2n1	none
N#CC1(NC(=O)COC(=O)c2nccnc2N)CCCCC1	none
CCCOc1cccc(NC(=O)c2c(-c3ccccc3)noc2C)c1	none
CN(C)CCN(C)Cc1ccccc1Sc1cccc2ccccc12	Kir21 block -7.11
CC(C)N1CCc2c(sc(NC(=O)c3cc(-c4cccs4)nc4ccccc34)c2C(N)=O)C1	KCNK9 block -6.85
CCOC(=O)/C(C#N)=C/c1cn(CCC(=O)O)nc1-c1ccc(Cl)cc1	none
Cc1ccc(SCC(=O)N(C)CC(=O)Nc2cccc(F)c2)c(C)c1	none
O=C(/C=C/c1ccc([N+](=O)[O-])cc1)/C=C/c1ccco1	Kir21 block -5.8, KCNQ1 block 8
CCCCCSc1nnc2c(n1)OC(C)N(C(C)=O)c1ccccc1-2 (centres undefined)	KCNK3 inh -10.3
CCOC(=O)C(=CNc1ccc(S(N)(=O)=O)cc1)C(=O)OCC	none
CN1/C(=C/c2cccc[n+]2CCO)Sc2ccccc21	none
CC(C)C[C@@H](C(=O)O)N(Cc1cccc(CN([C@@H](CC(C)C)C(=O)O)S(C)(=O)=O)c1)S(C)(=O)=O	hERG protect 4.7
CCn1c(Cn2nnc(-c3ccccc3)n2)nnc1SCC(=O)Nc1ccc(C(C)=O)cc1	hERG protect 4.6
CCC(=O)O[C@]1(C(=O)SCF)[C@H](C)C[C@H]2[C@@H]3C[C@H](F)C4=CC(=O)C=C[C@]4(C)[C@@]3(F)[C@@H](O)C[C@@]21C	none (no result: KCNK3 inh)
COc1ccc(CN(C)C(c2ccccc2)c2nnnn2-c2ccccc2C)c(OC)c1C (centres undefined)	KCNK9 block -7.9
CC(C)Cn1c(O)c(N=NC(=O)c2cccc(S(=O)(=O)N3CCCCC3)c2)c2ccccc21	KCNK9 block -7.9
CC(=O)c1ccc(OCC(=O)N2CCN(S(=O)(=O)c3ccc(C)cc3C)CC2)cc1	none
Cc1ccc(-n2c(C)cc(C(=O)COc3c(CO)cc(F)cc3CO)c2C)cc1C	Kir21 block -7.68
Cc1cc(N2CCC(C(=O)NC3CC3)CC2)nc(-c2ccccc2)n1	none
O=S(=O)(c1ccc(NC(=S)NN=Cc2ccccc2O)cc1)N1CCCCC1	none (no result: Kir21 block, KCNK9 block, KCNQ1 act, KCNQ1 block, hERG protect)
S=c1[nH]c2cc(-c3ccccc3)ccc2o1	KCNQ1 act 63, hERG protect 45
CS(=O)(=O)N1CCc2cc(C(=O)Nc3ccc(Br)cc3)ccc21	none
C/C(=N\NC(=S)NCc1ccccc1)c1ccccc1	none
CCCOc1ccc(C(=O)Nn2c(C)nc3ccccc3c2=O)cc1	hERG protect 6.5
CCN(C(=O)CSc1nc2ccc([N+](=O)[O-])cc2s1)C1CCS(=O)(=O)C1 (centres undefined)	none
O=C1ON=C(c2ccccc2)/C1=C/c1ccco1	KCNQ1 block 7
CCC(c1nnc(SCC(=O)N(C)c2ccccc2)n1Cc1ccccc1)N(C)C (centres undefined)	none
CC(=Nc1cccc(C)c1)c1sc2ccccc2c1O	KCNK9 block -6.98
Cc1cccn2c(=O)c(/C=C(\C#N)C(=O)NCc3ccco3)c(N3CCCCC3)nc12	none
O=C(Nc1ccccc1F)Nc1ccc([N+](=O)[O-])cc1Cl	KCNQ1 block 8
Cc1ccc(/C=C/S(=O)(=O)NCc2ccc(F)cc2)cc1	none
CC1(C)SC(=S)N(NC(=O)Nc2ccccc2)C1N(O)C(=O)Nc1cccc2ccccc12 (centres undefined)	KCNQ1 block 9
Cc1ccc2cccc(S(=O)(=O)Nc3ccc4c(c3)OCO4)c2n1	Kir21 block -5.32
O=C(NCc1nc2ccccc2[nH]1)C1=C[C@@H](C2CCCCC2)C[C@@H](OCc2ccc(CO)cc2)O1	KCNQ1 block 9
Cc1cccc(NCc2nc(SCC(=O)Nc3ccccc3Br)n[nH]2)c1	Kir21 block -5
CCN1CCN(c2nnc(-c3ccccc3)c3ccccc23)CC1	none
O=C(NCc1ccc2c(c1)OCO2)C1CC(=O)N(C2CCCCCC2)C1 (centres undefined)	hERG protect 5.4
CC(C)(C)OC(=O)N1CCN(C(=O)OCC2c3ccccc3-c3ccccc32)CC1C(=O)O (centres undefined)	none
Cc1ccc(C(=O)Nc2nc3ccccc3c(=O)s2)cc1	KCNQ1 act 35, hERG protect 23
O=[N+]([O-])c1c(NCCCO)cc(Sc2ccc(Cl)cc2)c2nonc12	none
COCCNC(=O)C(C)OC(=O)c1cc2sccc2n1C (centres undefined)	hERG protect 5.7
CC(C)c1nc2sc3c(=O)[nH]c(=S)[nH]c3c2c2c1CCCC2	none
CCCN1C(=O)c2ccccc2NC1c1ccc(Cl)c(Cl)c1 (centres undefined)	none
COc1cccc(CN(C)CC(=O)Nc2ccccc2N2CCOCC2)c1OC	hERG protect 5.1
CCc1ccc(N=C2NC(=O)/C(=C/c3ccc(OCC(=O)O)cc3)S2)cc1	none
Cc1cccc(NC(=S)NC(=O)Cc2ccccc2)c1C	none
CCn1c(CSc2nc3ccccc3s2)nnc1SCC(N)=O	none
COCCNC(=O)C(c1ccc(C)cc1)N(C(=O)CCC(=O)Nc1ccccn1)c1ccccc1C (centres undefined)	none
CSCCC(NC(=O)c1ccc([N+](=O)[O-])cc1Cl)C(=O)OCC(=O)C12CC3CC(CC(C3)C1)C2 (centres undefined)	hERG protect 39
CC(NCC(O)COCc1ccc(Cl)cc1)c1ccccc1 (centres undefined)	Kir21 block -8.47
Cn1c(=O)n(C)c2cc(/C=N/N=C3/NC(=O)C(CC(=O)O)S3)ccc21 (centres undefined)	none
